Reference: ChEMBL document CHEMBL4619796, “Discovery of 3-Quinazolin-4(3H)-on-3-yl-2,N-dimethylpropanamides as Orally Active and Selective PI3Kα Inhibitors” (ACS Med Chem Lett, 2020)
Calls of active or inactive are those of the source. The rule behind the calls is not given here.

Columns and labels:
[1] = target: Phosphatidylinositol 4,5-bisphosphate 3-kinase catalytic subunit alpha isoform (Homo sapiens, UniProt P42336); assay: Inhibition of PI3Kalpha (unknown origin) using PIP2:3PS peptide as substrate preincubated for 15 mins followed by ATP addition at Km concentration and further incubated for 150 mins by ADP-Glo assay
[2] = Inhibition of PI3K in human MCF7 cells assessed as reduction in AKT phosphorylation at residue S473 incubated for 2 hrs followed by insulin addition by ELISA; assay type: cell-based; conditions: MCF7, 2 h
Homo sapiens [3] = organism: Homo sapiens; assay: (§1) Selectivity ratio of IC50 for PI3Kbeta (unknown origin) using PIP2:3PS peptide as substrate preincubated for 15 mins followed by ATP addition at Km concentration and further incubated for 120 mins by ADP-Glo assay to IC50 for PI3Kalpha (unknown origin) using PIP2:3PS peptide as substrate preincubated for 15 mins followed by ATP addition at Km concentration and further incubated for 150 mins by ADP-Glo assay
Homo sapiens [4] = organism: Homo sapiens; assay: as §1, with “PI3Kdelta” for “PI3Kbeta”
Homo sapiens [5] = organism: Homo sapiens; assay: as §1, with “PI3Kgamma” for “PI3Kbeta”
SK-OV-3 = assay: Antitumor activity against human SKOV3 cells xenografted in BALB/c nude mouse assessed as tumor growth inhibition at 10 to 100 mg/kg, po via gavage administered once daily and measured after 28 days by caliper method; assay type: functional, organism-based
Method in brief: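 SKOV-3 ovarian carcinoma subcutaneous xenografts in mice. Oral gavage once daily for 28 days at 10, 30 and 100 mg kg–1 day–1. Read-out is tumor growth inhibition.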

[6] = Cmax in BALB/c mouse at 10 mg/kg, po by HPLC analysis; assay type: ADME, organism-based; set-up: dose 10 mg/kg, route oral; conditions: in vivo
[7] = Dose normalized AUC (0 to last) in BALB/c mouse at 10 mg/kg, po by HPLC analysis; assay type: ADME, organism-based; conditions: in vivo
[8] = Clearance in BALB/c mouse at 1 mg/kg, […] by HPLC analysis; assay type: ADME, organism-based; conditions: in vivo
[9] = Oral bioavailability in BALB/c mouse at 10 mg/kg by HPLC analysis; assay type: ADME, organism-based; conditions: in vivo
BT-474 [10] = assay: Antitumor activity against PI3KCA mutant human BT474 cells xenografted in BALB/c nude mouse assessed as tumor growth inhibition at 10 to 20 mg/kg, po administered once daily for 21 days by caliper method; assay type: functional, organism-based
Method in brief: (§2)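 BT-474 (PIK3CA mutant human breast ductal carcinoma) subcutaneous xenografts in Balb/c nude mice. Oral dosing once daily for 21 days. Vehicle 0.5% MC + 0.2% Tween 80. Read-out is tumor growth inhibition.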

[11] = Toxicity in BALB/c nude mouse xenografted with PI3KCA mutant human BT474 cells at 30 mg/kg, po administered once daily; assay type: organism-based, BT-474; conditions: in vivo
Method in brief: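 Balb/c nude mice bearing BT-474 subcutaneous xenografts. Oral dosing at 30 mg/kg once daily.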

BT-474 [12] = assay: Antitumor activity against PI3KCA mutant human BT474 cells xenografted in BALB/c nude mouse assessed as tumor growth inhibition at 30 mg/kg, po administered once daily for 21 days by caliper method relative to control; assay type: functional; conditions: BT-474, po, 504 h, read-out: TGI; method in brief: as §2
BT-474 [13] = assay: Antitumor activity against PI3KCA mutant human BT474 cells xenografted in BALB/c nude mouse assessed as tumor growth inhibition at 30 mg/kg, po administered once daily and measured after 30 days by caliper method relative to control; assay type: functional; conditions: BT-474, po, 720 h, read-out: TGI

Sequence of Phosphatidylinositol 4,5-bisphosphate 3-kinase catalytic subunit alpha isoform (P42336 whole entry, canonical isoform): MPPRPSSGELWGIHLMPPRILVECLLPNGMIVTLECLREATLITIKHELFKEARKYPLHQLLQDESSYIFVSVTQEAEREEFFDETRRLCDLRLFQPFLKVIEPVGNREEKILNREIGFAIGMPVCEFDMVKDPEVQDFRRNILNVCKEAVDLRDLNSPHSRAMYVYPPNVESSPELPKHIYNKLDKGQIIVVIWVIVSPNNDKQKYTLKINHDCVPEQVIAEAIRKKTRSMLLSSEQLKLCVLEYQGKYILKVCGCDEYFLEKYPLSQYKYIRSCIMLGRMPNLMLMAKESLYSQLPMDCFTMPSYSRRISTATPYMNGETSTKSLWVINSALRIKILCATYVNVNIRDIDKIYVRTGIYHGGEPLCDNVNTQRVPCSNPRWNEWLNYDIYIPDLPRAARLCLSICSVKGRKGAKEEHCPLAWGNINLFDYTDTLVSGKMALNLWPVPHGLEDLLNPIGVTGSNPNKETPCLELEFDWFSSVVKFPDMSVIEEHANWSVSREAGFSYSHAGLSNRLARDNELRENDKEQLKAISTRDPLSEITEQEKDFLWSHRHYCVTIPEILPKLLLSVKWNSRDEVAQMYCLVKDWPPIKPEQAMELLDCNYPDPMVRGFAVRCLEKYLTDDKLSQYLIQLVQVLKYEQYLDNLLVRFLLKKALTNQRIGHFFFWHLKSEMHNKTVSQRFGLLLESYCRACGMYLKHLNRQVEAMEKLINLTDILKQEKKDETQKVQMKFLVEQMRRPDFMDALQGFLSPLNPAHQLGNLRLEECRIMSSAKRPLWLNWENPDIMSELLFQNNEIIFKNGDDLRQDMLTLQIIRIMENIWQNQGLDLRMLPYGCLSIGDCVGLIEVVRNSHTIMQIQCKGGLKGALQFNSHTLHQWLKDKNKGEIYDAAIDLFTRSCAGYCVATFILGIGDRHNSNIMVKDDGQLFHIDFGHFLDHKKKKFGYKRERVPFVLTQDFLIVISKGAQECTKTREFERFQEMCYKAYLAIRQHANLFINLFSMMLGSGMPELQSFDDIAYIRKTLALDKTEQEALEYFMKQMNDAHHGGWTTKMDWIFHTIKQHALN

| Structure (SMILES) | IC50 [1] [nM] | IC50 [2] [nM] | Ratio IC50 (Homo sapiens [3]) | Ratio IC50 (Homo sapiens [4]) | Ratio IC50 (Homo sapiens [5]) | Cmax [6] [µM] | AUClast/dose [7] | CL/F [8] [mL/min/kg] | bioavailability [9] [%] | TGI (SK-OV-3) | TGI (BT-474 [10]) | Activity [11] | inhibition in vivo at 30 mg/kg (BT-474 [12]) [%] | inhibition in vivo at 30 mg/kg (BT-474 [13]) [%] |
| --- | --- | --- | --- | --- | --- | --- | --- | --- | --- | --- | --- | --- | --- | --- |
| CNC(=O)[C@H](C)Cn1cnc2ccc(-c3cnc(OC)c(NS(=O)(=O)c4ccc(Cl)cc4Cl)c3)cc2c1=O | 2.1 | 13.4 | 131 | 5.38 | 10.8 | 37 | 6260 nM·h |  |  |  | inactive | Toxic |  |  |
| CNC(=O)[C@H](C)Cn1cnc2ccc(-c3cnc(OC)c(NS(=O)(=O)c4cccc(C(F)(F)F)c4)c3)cc2c1=O | 4.4 | 87.1 | 155 | 5.79 | 10.4 | 24.7 | 2020 nM·h | 9 | 9 |  |  |  | 41.1 |  |
| Cc1nc(NC(=O)N2CCC[C@H]2C(N)=O)sc1-c1ccnc(C(C)(C)C(F)(F)F)c1 [ALPELISIB] |  |  |  |  |  |  |  |  |  |  |  |  |  | 80.2 |

The next lines start with results.

| IC50 [1] [nM] | IC50 [2] [nM] | Ratio IC50 (Homo sapiens [3]) | Ratio IC50 (Homo sapiens [4]) | Ratio IC50 (Homo sapiens [5]) | Cmax [6] [µM] | AUClast/dose [7] | CL/F [8] [mL/min/kg] | bioavailability [9] [%] | Structure (SMILES) | TGI (SK-OV-3) | TGI (BT-474 [10]) | Activity [11] | inhibition in vivo at 30 mg/kg (BT-474 [12]) [%] | inhibition in vivo at 30 mg/kg (BT-474 [13]) [%] |
| --- | --- | --- | --- | --- | --- | --- | --- | --- | --- | --- | --- | --- | --- | --- |
| 2 | 17.1 | 83.2 | 5.03 | 7.38 | 4.45 | 1631 nM.hr/(mg/kg) | 9.8 | 56.2 | COc1ncc(-c2ccc3ncn(C[C@@H](C)C(N)=O)c(=O)c3c2)cc1NS(=O)(=O)c1ccc(F)cc1Cl | inactive |  |  |  |  |
| 1.1 | 0.45 | 175 | 11.6 | 8.87 | 24 | 5700 nM·h |  |  | CNC(=O)[C@H](C)Cn1cnc2ccc(-c3cnc(OC)c(NS(=O)(=O)c4cccc(Cl)c4Cl)c3)cc2c1=O |  | inactive | Toxic |  |  |
